This experiment concerns the target Kappa-type opioid receptor (Homo sapiens, UniProt P41145). The experiment is described as follows: Agonist activity at human KOR expressed in CHO cells assessed as inhibition of forskolin-induced cAMP accumulation after 30 mins by luminescence assay. The experiment is classed as functional, cell-based. In outline:
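CHO cells stably expressing KOR or MOR, plated at 10 000 cells/well and incubated overnight at 37 °C. Compounds given as 10-point serial dilutions (1% DMSO final) with 20 μM forskolin final in HBSS/10 mM HEPES. Incubation 30 min at 37 °C, then detection reagents overnight at room temperature. HitHunter cAMP luminescence read-out; data normalized to vehicle and forskolin-only controls, nonlinear regression.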
In general terms: cAMP levels reflect the balance of adenylyl cyclase and phosphodiesterase activity.

Sequence of Kappa-type opioid receptor (P41145 whole entry): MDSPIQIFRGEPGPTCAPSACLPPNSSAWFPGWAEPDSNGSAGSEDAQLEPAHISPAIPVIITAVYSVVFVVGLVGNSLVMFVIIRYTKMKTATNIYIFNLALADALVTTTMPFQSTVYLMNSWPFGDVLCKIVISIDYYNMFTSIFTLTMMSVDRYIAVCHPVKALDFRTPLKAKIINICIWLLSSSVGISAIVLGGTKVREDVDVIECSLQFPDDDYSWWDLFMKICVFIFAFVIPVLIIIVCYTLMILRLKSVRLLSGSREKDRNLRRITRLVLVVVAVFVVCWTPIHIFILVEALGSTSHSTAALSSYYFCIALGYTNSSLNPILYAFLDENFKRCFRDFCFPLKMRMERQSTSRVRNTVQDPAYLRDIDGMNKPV

As to `COC(=O)[C@@H]1C[C@H](OC(C)=O)C(=O)[C@H]2[C@@]1(C)CC[C@H]1C(=O)O[C@H](c3ccoc3C#Cc3ccccc3C(F)(F)F)C[C@]21C`, the EC50 worked out at 0.43 µM and the Emax worked out at 100%.
Taken in the same sequence, the figures for `COC(=O)[C@@H]1C[C@H](OC(C)=O)C(=O)[C@H]2[C@@]1(C)CC[C@H]1C(=O)O[C@H](c3ccoc3CO)C[C@]21C` were 0.0033 µM and 100%.
Taken in the same sequence, the figures for `C=Cc1occc1[C@@H]1C[C@]2(C)[C@H]3C(=O)[C@@H](OC(C)=O)C[C@@H](C(=O)OC)[C@]3(C)CC[C@H]2C(=O)O1` were 0.00096 µM and 100%.
Taken in the same sequence, the figures for `COC(=O)[C@@H]1C[C@H](OC(C)=O)C(=O)[C@H]2[C@@]1(C)CC[C@H]1C(=O)O[C@H](c3ccoc3-c3cccc(OC)c3)C[C@]21C` were 0.0086 µM and 100%.
Regarding `COC(=O)[C@@H]1C[C@H](OC(C)=O)C(=O)[C@H]2[C@@]1(C)CC[C@H]1C(=O)O[C@H](c3ccoc3-c3ccc(C(F)(F)F)cc3)C[C@]21C`, the EC50 is 1.02 µM and the Emax was 100%.
Taken in the same sequence, the figures for `COC(=O)[C@@H]1C[C@H](OC(C)=O)C(=O)[C@H]2[C@@]1(C)CC[C@H]1C(=O)O[C@H](c3ccoc3-c3ccc4ccccc4c3)C[C@]21C` were 0.025 µM and 100%.
With `COC(=O)[C@@H]1C[C@H](OC(C)=O)C(=O)[C@H]2[C@@]1(C)CC[C@H]1C(=O)O[C@H](c3ccoc3C#CCCCO)C[C@]21C`, the EC50 was 0.89 µM and the Emax was 100%.
Taken in the same sequence, the figures for `COC(=O)[C@@H]1C[C@H](OC(C)=O)C(=O)[C@H]2[C@@]1(C)CC[C@H]1C(=O)O[C@H](c3ccoc3-c3ccccc3)C[C@]21C` were 0.0013 µM and 100%.
For `COC(=O)[C@@H]1C[C@H](OC(C)=O)C(=O)[C@H]2[C@@]1(C)CC[C@H]1C(=O)O[C@H](c3ccoc3CCc3ccccc3)C[C@]21C`, the EC50 was found to be 0.038 µM and the Emax was 100%.
Regarding `COC(=O)[C@@H]1C[C@H](OC(C)=O)C(=O)[C@H]2[C@@]1(C)CC[C@H]1C(=O)O[C@H](c3ccoc3-c3ccc(N)cc3)C[C@]21C`, the EC50 was 0.62 µM and the maximum response (Emax) is 65%.
For the compound `COC(=O)[C@@H]1C[C@H](OC(C)=O)C(=O)[C@H]2[C@@]1(C)CC[C@H]1C(=O)O[C@H](c3ccoc3-c3ccccc3F)C[C@]21C`, the EC50 was found to be 0.0012 µM and the Emax is 100%.
Turning to `COC(=O)[C@@H]1C[C@H](OC(C)=O)C(=O)[C@H]2[C@@]1(C)CC[C@H]1C(=O)O[C@H](c3cc(Br)oc3Br)C[C@]21C`, the EC50 stood at 0.24 µM and the Emax is 100%.
As to `COC(=O)[C@@H]1C[C@H](OC(C)=O)C(=O)[C@H]2[C@@]1(C)CC[C@H]1C(=O)O[C@H](c3ccoc3-c3ccccc3N)C[C@]21C`, the EC50 worked out at 0.43 µM and the Emax was 100%.
Taken in the same sequence, the figures for `COC(=O)[C@@H]1C[C@H](OC(C)=O)C(=O)[C@H]2[C@@]1(C)CC[C@H]1C(=O)O[C@H](c3ccoc3-c3ccc(OC)cc3)C[C@]21C` were 0.016 µM and 100%.
For `COC(=O)[C@@H]1C[C@H](OC(C)=O)C(=O)[C@H]2[C@@]1(C)CC[C@H]1C(=O)O[C@H](c3ccoc3C#Cc3ccccc3)C[C@]21C`, in that order: 0.1 µM and 100%.
Take `COC(=O)[C@@H]1C[C@H](OC(C)=O)C(=O)[C@H]2[C@@]1(C)CC[C@H]1C(=O)O[C@H](c3ccoc3C3CC3)C[C@]21C`: the EC50 is 0.001 µM and the Emax stood at 100%.
Taken in the same sequence, the figures for `COC(=O)[C@@H]1C[C@H](OC(C)=O)C(=O)[C@H]2[C@@]1(C)CC[C@H]1C(=O)O[C@H](c3ccoc3C#Cc3ccccc3OC)C[C@]21C` were 6.1 µM and 100%.
Taken in the same sequence, the figures for `CCCC#Cc1occc1[C@@H]1C[C@]2(C)[C@H]3C(=O)[C@@H](OC(C)=O)C[C@@H](C(=O)OC)[C@]3(C)CC[C@H]2C(=O)O1` were 9.25 µM and 100%.
For `COC(=O)[C@@H]1C[C@H](OC(C)=O)C(=O)[C@H]2[C@@]1(C)CC[C@H]1C(=O)O[C@H](c3ccoc3-c3ccccc3C)C[C@]21C`, in that order: 0.0054 µM and 100%.
As for `COC(=O)[C@@H]1C[C@H](OC(C)=O)C(=O)[C@H]2[C@@]1(C)CC[C@H]1C(=O)O[C@H](c3ccoc3-c3cccc4ccccc34)C[C@]21C`, the EC50 came out at 0.037 µM and the Emax turned out to be 100%.
Taken in the same sequence, the figures for `COC(=O)[C@@H]1C[C@H](OC(C)=O)C(=O)[C@H]2[C@@]1(C)CC[C@H]1C(=O)O[C@H](c3ccoc3-c3ccccc3[N+](=O)[O-])C[C@]21C` were 0.36 µM and 100%.
For `COC(=O)[C@@H]1C[C@H](OC(C)=O)C(=O)[C@H]2[C@@]1(C)CC[C@H]1C(=O)O[C@H](c3ccoc3-c3cccc(F)c3)C[C@]21C`, in that order: 0.012 µM and 100%.
Taken in the same sequence, the figures for `COC(=O)[C@@H]1C[C@H](OC(C)=O)C(=O)[C@H]2[C@@]1(C)CC[C@H]1C(=O)O[C@H](c3ccoc3-c3ccc([N+](=O)[O-])cc3)C[C@]21C` were 0.17 µM and 100%.
For `COC(=O)[C@@H]1C[C@H](OC(C)=O)C(=O)[C@H]2[C@@]1(C)CC[C@H]1C(=O)O[C@H](c3ccoc3-c3cccc(C)c3)C[C@]21C`, the EC50 turned out to be 0.0034 µM and the Emax was determined as 100%.
Taken in the same sequence, the figures for `COC(=O)[C@@H]1C[C@H](OC(C)=O)C(=O)[C@H]2[C@@]1(C)CC[C@H]1C(=O)O[C@H](c3cc(C)oc3C)C[C@]21C` were 0.25 µM and 100%.
For `COC(=O)[C@@H]1C[C@H](OC(C)=O)C(=O)[C@H]2[C@@]1(C)CC[C@H]1C(=O)O[C@H](c3ccoc3C#N)C[C@]21C`, in that order: 0.0094 µM and 100%.
Taken in the same sequence, the figures for `COC(=O)[C@@H]1C[C@H](OC(C)=O)C(=O)[C@H]2[C@@]1(C)CC[C@H]1C(=O)O[C@H](c3ccoc3-c3ccccc3OC)C[C@]21C` were 0.01 µM and 100%.
Regarding `COC(=O)[C@@H]1C[C@H](OC(C)=O)C(=O)[C@H]2[C@@]1(C)CC[C@H]1C(=O)O[C@H](c3coc(C(F)(F)F)c3)C[C@]21C`, the EC50 is 0.0031 µM and the Emax came out at 100%.
For `COC(=O)[C@@H]1C[C@H](OC(C)=O)C(=O)[C@H]2[C@@]1(C)CC[C@H]1C(=O)O[C@H](c3ccoc3C=O)C[C@]21C`, in that order: 0.0073 µM and 100%.
Taken in the same sequence, the figures for `CC#Cc1occc1[C@@H]1C[C@]2(C)[C@H]3C(=O)[C@@H](OC(C)=O)C[C@@H](C(=O)OC)[C@]3(C)CC[C@H]2C(=O)O1` were 0.026 µM and 100%.
For `COC(=O)[C@@H]1C[C@H](OC(C)=O)C(=O)[C@H]2[C@@]1(C)CC[C@H]1C(=O)O[C@H](c3ccoc3-c3ccc(F)cc3)C[C@]21C`, in that order: 0.054 µM and 100%.
Turning to `COC(=O)[C@@H]1C[C@H](OC(C)=O)C(=O)[C@H]2[C@@]1(C)CC[C@H]1C(=O)O[C@H](c3ccoc3-c3ccoc3)C[C@]21C`, the EC50 was determined as 0.0065 µM and the Emax was found to be 100%.
Taken in the same sequence, the figures for `COC(=O)[C@@H]1C[C@H](OC(C)=O)C(=O)[C@H]2[C@@]1(C)CC[C@H]1C(=O)O[C@H](c3ccoc3-c3cccc([N+](=O)[O-])c3)C[C@]21C` were 0.45 µM and 100%.
`COC(=O)[C@@H]1C[C@H](OC(C)=O)C(=O)[C@H]2[C@@]1(C)CC[C@H]1C(=O)O[C@H](c3ccoc3-c3cccc(N)c3)C[C@]21C`: the EC50 was found to be 0.63 µM and the Emax amounted to 100%.
Taken in the same sequence, the figures for `COC(=O)[C@@H]1C[C@H](OC(C)=O)C(=O)[C@H]2[C@@]1(C)CC[C@H]1C(=O)O[C@H](c3ccoc3C(F)(F)F)C[C@]21C` were 0.031 µM and 100%.
`COC(=O)[C@@H]1C[C@H](OC(C)=O)C(=O)[C@H]2[C@@]1(C)CC[C@H]1C(=O)O[C@H](c3ccoc3/C=C/c3ccccc3)C[C@]21C`: the concentration giving a half-maximal response (EC50) was 0.02 µM and the maximum response (Emax) amounted to 100%.
On to `CCc1occc1[C@@H]1C[C@]2(C)[C@H]3C(=O)[C@@H](OC(C)=O)C[C@@H](C(=O)OC)[C@]3(C)CC[C@H]2C(=O)O1`, for which the EC50 was found to be 0.0029 µM and the Emax amounted to 100%.
Turning to `COC(=O)[C@@H]1C[C@H](OC(C)=O)C(=O)[C@H]2[C@@]1(C)CC[C@H]1C(=O)O[C@H](c3ccoc3-c3ccccc3C(F)(F)F)C[C@]21C`, the EC50 is 0.0084 µM and the Emax was found to be 100%.
Take `COC(=O)[C@@H]1C[C@H](OC(C)=O)C(=O)[C@H]2[C@@]1(C)CC[C@H]1C(=O)O[C@H](c3ccoc3-c3ccc(C)cc3)C[C@]21C`: the EC50 is 0.0023 µM and the Emax was 100%.
For `COC(=O)[C@@H]1C[C@H](OC(C)=O)C(=O)[C@H]2[C@@]1(C)CC[C@H]1C(=O)O[C@H](c3ccoc3-c3cccc(C(F)(F)F)c3)C[C@]21C`, in that order: 0.027 µM and 100%.
Taken in the same sequence, the figures for `COC(=O)[C@@H]1C[C@H](OC(C)=O)C(=O)[C@H]2[C@@]1(C)CC[C@H]1C(=O)O[C@H](c3ccoc3-c3ccsc3)C[C@]21C` were 0.0043 µM and 100%.
For `COC(=O)[C@@H]1C[C@H](OC(C)=O)C(=O)[C@H]2[C@@]1(C)CC[C@H]1C(=O)O[C@H](c3ccoc3-c3ccco3)C[C@]21C`, in that order: 0.0067 µM and 100%.

The EC50 is the concentration giving half of the maximal effect. In general, Emax refers to the maximal effect, on the per cent scale that the assay sets.

Source of the values: ChEMBL document CHEMBL3351247 (J Med Chem, 2014).
